Measured values as given in ChEMBL document CHEMBL2062373, “Discovery of pyrroloaminopyrazoles as novel PAK inhibitors” (J Med Chem, 2012).

Assays:
Homo sapiens [1] = organism: Homo sapiens; assay: Inhibition of PCTAIRE; conditions: concentration not given here
[2] = target: Serine/threonine-protein kinase MARK1 (Homo sapiens, UniProt Q9P0L2); assay: Inhibition of MARK1
[3] = Clearance in dog; format: ADME, organism-based, Canis lupus familiaris; conditions: in vivo
[4] = target: T1, Mitogen-activated protein kinase 1 (Homo sapiens, UniProt P28482); assay: Inhibition of Erk2 at 1000 nM
T1 sequence (P28482 whole entry): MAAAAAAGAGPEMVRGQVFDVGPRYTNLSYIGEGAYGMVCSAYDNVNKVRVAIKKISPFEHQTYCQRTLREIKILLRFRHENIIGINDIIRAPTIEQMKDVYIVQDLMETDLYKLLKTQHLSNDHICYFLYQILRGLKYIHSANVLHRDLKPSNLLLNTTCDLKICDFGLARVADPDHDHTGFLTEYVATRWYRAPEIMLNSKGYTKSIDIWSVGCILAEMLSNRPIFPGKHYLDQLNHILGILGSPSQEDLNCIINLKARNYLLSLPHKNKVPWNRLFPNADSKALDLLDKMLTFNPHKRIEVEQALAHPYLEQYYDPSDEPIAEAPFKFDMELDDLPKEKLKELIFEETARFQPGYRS

Mus musculus [5] = assay: Free dug level in mouse xenografted with human M24 cells at 3.75 mg/kg, po BID for 15 days; format: ADME, organism-based; set-up: dose 3.75 mg/kg, route oral; conditions: in vivo, 360 h
Mus musculus [6] = assay: Free dug level in mouse xenografted with human M24 cells at 7.5 mg/kg, po BID for 15 days; format: ADME, organism-based; set-up: dose 7.5 mg/kg, route oral; conditions: in vivo, 360 h
Procedure, shortened: (§1)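 The read-out is free drug exposure, reported as unbound average concentration (free Cave) in nM. It was obtained from mice dosed orally at the stated regimen, sid or bid, during the xenograft efficacy study.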

[7] = Half life in rat at 5 mg/kg, iv and 10 mg/kg, po; format: ADME, organism-based; conditions: in vivo
[8] = Oral bioavailability in dog; format: ADME, organism-based, Canis lupus familiaris; conditions: in vivo
[9] = Efflux ratio of permeability from basolateral to apical side over apical to basolateral side in human Caco2 cells; format: ADME, cell-based; conditions: Caco-2
[10] = target: T1, Mitogen-activated protein kinase 1; assay: Inhibition of Erk2
[11] = target: Serine/threonine-protein kinase PAK 4 (Homo sapiens, UniProt O96013); assay: Inhibition of PAK4-mediated GEF-H1 phosphorylation at Ser810 by cell based assay; conditions: read-out: EC50
Sequence of Serine/threonine-protein kinase PAK 4 (O96013 whole entry): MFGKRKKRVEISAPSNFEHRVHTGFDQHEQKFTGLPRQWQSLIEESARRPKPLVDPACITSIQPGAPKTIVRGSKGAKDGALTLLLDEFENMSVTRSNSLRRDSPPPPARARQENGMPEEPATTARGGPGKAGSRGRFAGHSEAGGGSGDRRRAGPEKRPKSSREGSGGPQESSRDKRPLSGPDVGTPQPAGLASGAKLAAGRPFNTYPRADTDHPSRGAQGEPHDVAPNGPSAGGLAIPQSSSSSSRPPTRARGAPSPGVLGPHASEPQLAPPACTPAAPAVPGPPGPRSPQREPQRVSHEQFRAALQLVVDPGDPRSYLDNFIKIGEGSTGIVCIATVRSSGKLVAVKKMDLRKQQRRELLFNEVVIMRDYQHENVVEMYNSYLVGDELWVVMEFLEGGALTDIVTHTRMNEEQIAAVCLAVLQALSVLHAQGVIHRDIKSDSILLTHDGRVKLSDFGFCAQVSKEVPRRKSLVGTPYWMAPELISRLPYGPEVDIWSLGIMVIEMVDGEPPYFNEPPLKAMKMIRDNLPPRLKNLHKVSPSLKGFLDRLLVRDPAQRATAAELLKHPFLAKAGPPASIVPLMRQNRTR

[12] = target: T2, Serine/threonine-protein kinase D3 (Homo sapiens) (UniProt O94806); assay: Inhibition of PKD3; conditions: concentration not given here
T2 sequence (whole entry): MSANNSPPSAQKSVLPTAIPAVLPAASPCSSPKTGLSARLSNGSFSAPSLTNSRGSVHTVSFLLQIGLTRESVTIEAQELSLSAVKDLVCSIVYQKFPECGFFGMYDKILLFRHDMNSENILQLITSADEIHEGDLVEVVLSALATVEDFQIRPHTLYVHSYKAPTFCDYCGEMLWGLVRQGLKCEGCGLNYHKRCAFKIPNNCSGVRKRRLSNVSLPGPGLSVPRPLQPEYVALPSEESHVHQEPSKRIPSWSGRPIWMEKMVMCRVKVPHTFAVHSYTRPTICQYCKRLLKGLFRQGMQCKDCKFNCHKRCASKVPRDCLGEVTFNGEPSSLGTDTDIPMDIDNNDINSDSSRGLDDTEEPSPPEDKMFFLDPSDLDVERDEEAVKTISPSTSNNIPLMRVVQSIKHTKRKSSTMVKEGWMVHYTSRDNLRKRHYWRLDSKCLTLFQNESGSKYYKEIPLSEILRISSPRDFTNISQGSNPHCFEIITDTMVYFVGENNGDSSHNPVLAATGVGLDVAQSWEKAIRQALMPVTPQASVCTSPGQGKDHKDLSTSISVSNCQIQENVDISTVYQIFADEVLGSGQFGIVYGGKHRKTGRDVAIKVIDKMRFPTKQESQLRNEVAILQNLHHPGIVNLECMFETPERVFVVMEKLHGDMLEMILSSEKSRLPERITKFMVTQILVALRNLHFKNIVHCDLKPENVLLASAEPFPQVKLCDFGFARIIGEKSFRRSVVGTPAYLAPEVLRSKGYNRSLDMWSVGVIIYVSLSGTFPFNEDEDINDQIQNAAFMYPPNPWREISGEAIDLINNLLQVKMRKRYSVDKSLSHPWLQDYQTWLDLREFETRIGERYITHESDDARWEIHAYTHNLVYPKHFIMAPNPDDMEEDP

[13] = Volume of distribution at steady state in rat at 5 mg/kg, iv and 10 mg/kg, po; format: ADME, organism-based; conditions: in vivo, read-out: Vdss
[14] = Half life in dog; format: ADME, organism-based, Canis lupus familiaris; conditions: in vivo
[15] = Oral bioavailability in rat at 10 mg/kg; format: ADME, organism-based; conditions: in vivo
Homo sapiens [16] = organism: Homo sapiens; assay: Inhibition of RSK at 1000 nM
[17] = Antitumor activity against human M24 cells xenografted in mouse assessed as tumor growth inhibition at 3.75 mg/kg, po BID for 15 days; format: functional; conditions: M24, 360 h, read-out: TGI
[18] = Clearance in rat at 5 mg/kg, iv and 10 mg/kg, po; format: ADME, organism-based; conditions: in vivo
HCT-116 [19] = assay: Antitumor activity against human HCT116 cells xenografted in mouse assessed as tumor growth inhibition at 20 mg/kg, po BID for 15 days; format: functional; conditions: HCT-116, 360 h, read-out: TGI
Procedure, shortened: (§2)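 HCT-116 colon carcinoma xenografts in mice. Compound given orally twice daily. Efficacy expressed as percent tumour growth inhibition (TGI).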

[20] = target: Mitogen-activated protein kinase 3 (Homo sapiens) (UniProt P27361); assay: Inhibition of ERK1; conditions: concentration not given here
Sequence of Mitogen-activated protein kinase 3 (Homo sapiens) (P27361 whole entry): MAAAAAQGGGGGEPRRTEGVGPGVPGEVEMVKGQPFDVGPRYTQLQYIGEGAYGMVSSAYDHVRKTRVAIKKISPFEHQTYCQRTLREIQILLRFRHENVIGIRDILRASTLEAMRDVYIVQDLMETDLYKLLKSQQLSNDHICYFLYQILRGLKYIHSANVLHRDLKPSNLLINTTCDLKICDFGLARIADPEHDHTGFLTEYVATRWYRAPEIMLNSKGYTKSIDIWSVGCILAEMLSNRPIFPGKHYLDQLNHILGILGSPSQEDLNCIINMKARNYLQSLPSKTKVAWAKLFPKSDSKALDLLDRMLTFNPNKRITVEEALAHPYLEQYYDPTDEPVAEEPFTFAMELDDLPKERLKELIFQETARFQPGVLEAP

[21] = target: Cyclin-dependent kinase 2 (Homo sapiens, UniProt P24941)
[22] = Antitumor activity against human M24 cells xenografted in mouse assessed as tumor growth inhibition at 7.5 mg/kg, po BID for 15 days; format: functional; conditions: M24, 360 h, read-out: TGI
[23] = target: T3, Glycogen synthase kinase-3 beta (Homo sapiens, UniProt P49841)
Target sequence in this assay (P49841 whole entry): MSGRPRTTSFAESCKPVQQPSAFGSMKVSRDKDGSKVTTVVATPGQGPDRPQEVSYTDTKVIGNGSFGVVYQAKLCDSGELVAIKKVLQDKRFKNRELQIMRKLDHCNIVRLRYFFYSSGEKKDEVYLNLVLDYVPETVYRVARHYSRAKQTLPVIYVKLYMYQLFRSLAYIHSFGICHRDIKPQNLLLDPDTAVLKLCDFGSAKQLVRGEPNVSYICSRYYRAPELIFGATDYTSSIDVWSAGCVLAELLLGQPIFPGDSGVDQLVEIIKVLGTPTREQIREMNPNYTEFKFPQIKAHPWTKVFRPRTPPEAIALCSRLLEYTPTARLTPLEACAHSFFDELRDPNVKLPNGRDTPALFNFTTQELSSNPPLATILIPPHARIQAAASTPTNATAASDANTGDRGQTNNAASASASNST

[24] = Antitumor activity against human M24 cells xenografted in mouse assessed as tumor growth inhibition at 15 mg/kg, po BID for 15 days; format: functional; conditions: M24, 360 h, read-out: TGI
[25] = target: AMP-activated protein kinase, AMPK (Homo sapiens) (UniProt P54646+O43741+P54619+Q9UGJ0+Q9Y478+Q13131+Q9UGI9); assay: Inhibition of AMPK at 1000 nM; format: protein-complex assay
Homo sapiens [26] = organism: Homo sapiens; assay: Inhibition of PKA at 1000 nM
[27] = Metabolic stability in human liver microsomes assessed as extraction ratio; format: ADME, Microsome; conditions: read-out: ERH
HCT-116 [28] = assay: Antitumor activity against human HCT116 cells xenografted in mouse assessed as tumor growth inhibition at 12.5 mg/kg, po BID for 15 days; format: functional; conditions: HCT-116, 360 h, read-out: TGI; procedure, shortened: as §2
[29] = target: T3, Glycogen synthase kinase-3 beta; assay: Inhibition of GSK3beta at 1000 nM
Target sequence in this assay (P49841 whole entry, looked up): as the sequence (P49841 whole entry) above

[30] = Octanol/buffer partition coefficient, log D of the compound at pH 7.4; format: physicochemical
Mus musculus [31] = assay: Free dug level in mouse xenografted with human M24 cells at 15 mg/kg, po BID for 15 days; format: ADME, organism-based; set-up: dose 15 mg/kg, route oral; conditions: in vivo, 360 h; procedure, shortened: as §1

Sequence of Serine/threonine-protein kinase MARK1 (Q9P0L2 whole entry): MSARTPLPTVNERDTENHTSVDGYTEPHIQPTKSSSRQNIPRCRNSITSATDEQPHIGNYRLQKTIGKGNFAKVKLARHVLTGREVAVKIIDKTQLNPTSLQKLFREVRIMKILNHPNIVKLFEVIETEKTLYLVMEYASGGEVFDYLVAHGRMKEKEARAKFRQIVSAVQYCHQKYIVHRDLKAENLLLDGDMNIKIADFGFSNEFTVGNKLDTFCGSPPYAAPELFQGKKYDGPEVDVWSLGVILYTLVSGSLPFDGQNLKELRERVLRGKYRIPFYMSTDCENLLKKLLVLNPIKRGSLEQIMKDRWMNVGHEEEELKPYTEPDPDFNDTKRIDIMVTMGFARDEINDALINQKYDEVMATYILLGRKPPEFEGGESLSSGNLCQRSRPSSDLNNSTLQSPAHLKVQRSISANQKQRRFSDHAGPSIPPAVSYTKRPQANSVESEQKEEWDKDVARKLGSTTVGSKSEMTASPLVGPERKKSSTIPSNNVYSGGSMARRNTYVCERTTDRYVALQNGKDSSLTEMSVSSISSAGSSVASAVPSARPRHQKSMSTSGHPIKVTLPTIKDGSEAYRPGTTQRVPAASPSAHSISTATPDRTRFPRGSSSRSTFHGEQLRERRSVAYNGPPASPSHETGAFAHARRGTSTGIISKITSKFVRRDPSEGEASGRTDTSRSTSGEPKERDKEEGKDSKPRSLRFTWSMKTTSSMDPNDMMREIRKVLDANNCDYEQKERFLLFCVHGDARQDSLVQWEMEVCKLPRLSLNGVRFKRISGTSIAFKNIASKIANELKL

CN(C)C[C@@H](OC(=O)N1Cc2c(NC(=O)C(C)(C)C)n[nH]c2C1(C)C)c1ccccc1
inhibition (Homo sapiens [1]): > 40% | IC50 [2]: 115 nM | clearance [3]: 12 mL/min/kg | inhibition [4]: > 70% | Drug uptake(free) (Mus musculus [5]): 5.3 nM | Drug uptake(free) (Mus musculus [6]): 28.3 nM | half-life [7]: 0.8 h | bioavailability [8]: 20% | efflux ratio [9]: 9.9 | IC50 [10]: 170 nM | EC50 [11]: 4 nM | inhibition [12]: > 40% | Vd [13]: 2.8 L/kg | half-life [14]: 2.2 h | bioavailability [15]: 15% | inhibition (Homo sapiens [16]): > 70% | inhibition in vivo at 3.75 mg/kg [17]: 41% | clearance [18]: 52 mL/min/kg | inhibition in vivo at 20 mg/kg (HCT-116 [19]): 52% | inhibition [20]: > 40% | IC50 [21]: 450 nM | inhibition in vivo at 7.5 mg/kg [22]: 61% | IC50 [23]: 227 nM | inhibition in vivo at 15 mg/kg [24]: 68% | inhibition [25]: > 70% | inhibition (Homo sapiens [26]): > 70% | hepatic extraction ratio [27]: 0.44 | inhibition in vivo at 12.5 mg/kg (HCT-116 [28]): 37% | inhibition [29]: > 70% | logD [30]: 2.52 | Drug uptake(free) (Mus musculus [31]): 50.5 nM
